In the EternaBench riboswitch data:

Tested on: MS2 coat protein
Experiment: apparent Kd, MS2 coat protein; higher = weaker binding; RNA-MaP array; FMN 200 µM where present
Procedure, shortened: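 Green signal from SNAP-549-labelled MS2 coat protein was normalised to red-channel RNA signal and to the median Fmax of control clusters. The protein was titrated from 0.7 or 1.5 nM, doubling to 3 µM, without and then with constant ligand, over designs transcribed by stalled E. coli RNA polymerase on Illumina sequencing-chip clusters, in 100 mM Tris-HCl pH 7.5, 80 mM KCl, 4 mM MgCl2, BSA, DTT, yeast tRNA and Tween-20. The apparent Kd is the median of filtered per-cluster binding-curve fits.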

[1] = designed as: OFF switch for flavin mononucleotide, no ligand
[2] = ligand present: flavin mononucleotide, designed as: OFF switch for flavin mononucleotide
[3] = designed as: ON switch for flavin mononucleotide, no ligand
[4] = ligand present: flavin mononucleotide, designed as: ON switch for flavin mononucleotide

Row | Sequence | apparent Kd [1] [nM] | apparent Kd [2] [nM] | apparent Kd [3] [nM] | apparent Kd [4] [nM]
1 | CGAAACUACGAGAAGGACAUGUGGUCCUUCAGUUACAUGAGGAUCACCCAUGUAGGAUAUCGUAGUUUCAGGAUCGUGAGAUCG | 45 | 19.4 |  | 
2 | CGAACCCGAGGAUAUCGUAAACCCGACAUGAGGAUCACCCAUGUCAUCCUCACGGCGCCACGAGAAGGCGGUGUUU | 56.5 | 160 |  | 
3 | CGAACUAAGUAGAAGGCUGUCUUAAAAUAGGACAGAGGAUAUACAUGAGGAUCACCCAUGUACUCCUUUAAUAAGUUUGAAAUA | 5.84 | 6.48 |  | 
4 | CGAAGGGAGUCAGGAUAUGUUCCUUUCAUACGGACAGAAGGGACUCCUUACAUGAGGAUCACCCAUGUAAGGGUAGUCUUCAGG | 60.7 | 90.6 |  | 
5 | CGAGCUGCUGUGAGGAUAUGCCUGUGGGUGCGUGGGUAGAAGGCACAUGAGGAUCACCCAUGUCCUGCAGCUCG | 856 | 412 |  | 
6 | CGAUGGUAUAUAGGAUAUCAUGUGCAAACAUGAGGAUCACCCAUGUAGGAACGUCAGUUCAAUAAUGAGAAGGAUAUACCAUCG |  |  | 35.1 | 10.9
7 | CGAUGUUAUGUCAGGAUAUGCAUUGCGAAAGCAAUGCAGAAGGGACAUGAGGAUCACCCAUGUCCUAACCAUCG | 13.2 | 20.1 |  | 
8 | CGAUUGUAUAGAGGAUAUGUUAUACAUGAGGAUCACCCAUGUGAGGUGGAAAUAUUUAAUUACAUACAGAAGGCUAUACAAUCG | 231 | 237 |  | 
9 | CGCAACUCUUCACAUGUCAACAUGAGGAUCACCCAUGUAUUGAGAAGGAGGAAGAAGAGAGAUUCCUAGGAUAUCAGAGUUGCG | 6.75 | 6.08 |  | 
10 | CGCACUGAUAGAGGAUAUGUUUAACAUGAGGAUCACCCAUGUGUACAAGUAUCAAUAUUUAUCAAACAGAAGGCUAUUAGUGCG | 4.84 | 3.88 |  | 
11 | CGCAGGAUACAGAAGGAGUUAUUGAGAGGUUUACUAGGAUAUGUUCACAUGAGGAUCACCCAUGUCGUAUGGUUUUUUGUUGCG | 22.6 | 16.1 |  | 
12 | CGCAUGUAAGGAUAUUAGUAGUAGUCAGAAUAGACUAUUACUGAGAAGGUACAUGAGGAUCACCCAUGUUAGCG | 117 | 592 |  | 
13 | CGCUAUGAUGGGUUUAAUGGAGCAUAGGAUAUGCUUGUACAUGAGGAUCACCCAUGUUAUAUUGUGCAGAAGGGUGCAUUUGCG |  |  | 433 | 157
14 | CGCUGUCACGCAGGAUAUGCAAUGGAUUACAUUGCAGAAGGGCGAUCACAUGAGGAUCACCCAUGUGUAGACAGUGAAGAAGAG |  |  | 738 | 45.8
15 | CGGACCGGCUCAGGAUAUGGGUGCUCAAAAGACAUGAGGAUCACCCAUGUCUCAAGCUGUGCACAUCAGAAGGGAGCUUCGGGU |  |  | 13.3 | 16.3
16 | CGGCAAGUCACAGGAUAUGGUGAUGUACAUGAGGAUCACCCAUGUCCGUCUUCUCUCACAAGAUGCCAGAAGGGUGACCUCCGG |  |  | 760 | 131
17 | CGGCAUCAUGUAGGAUAUGCGUGGCGAAGCUAUGCAGAAGGACAUGAGGAUCACCCAUGUCUUACUGUGCGUACACAGUUGCCG | 6.29 | 11.2 |  | 
18 | CGGCCCUAUCGAGGAUAUAAGUCUAGGACAUGAGGAUCACCCAUGUAUGUCUUAGAAGGCGAUAGGGCCAGCCUGUUACAGGCA |  |  | 29.7 | 6.23
19 | CGGGAGGAAGGAUAUACACGGCCUCCUAGAAUAAAUCCUGGACAUGAGGAUCACCCAUGUAGAAGGUCCACCGA | 18.9 | 24.4 |  | 
20 | CGGUACAUCGGAGGAUAUCAUGUAAAUACAUGAGGAUCACCCAUGUCGAUGGAGACAUCGGAGAUUGAGAAGGCCGAUGUACCG |  |  | 186 | 9.27
21 | CGUAACUACAUAGGAUAUUGAUACAUGAGGAUCACCCAUGUUUUUGGGAUUAGUUUAAUAUUAAGCAAGAAGGAUGAAGUUACG |  |  | 45.4 | 31.1
22 | CGUACUGAAGUAAGGAUAUUGUCUCGGAUACGAAACAAGAAGGUACAUGAGGAUCACCCAUGUUGACAGUACGA | 16.6 | 16.7 |  | 
23 | CGUCGAUACCAGAAGGACAUGAGGAUCACCCAUGUAGGAUAUGGGUGACCGGGAUGGUGGACACGGUGCCCGGGCACAUGCGAC |  |  | 81.8 | 14.9
24 | CGUGAAAACAUAGGAUAUUGUUACAUGAGGAUCACCCAUGUCAACCAUUUAUCUCAAAUUGUUGACAAGAAGGAUGAGGUCACG |  |  | 118 | 38.9
25 | CGUGCAUAUGUAGGAUAUGGUUAUCUAUGUCUAGUUACUAGACAUAGAUAACCAGAAGGACAUGAGGAUCACCCAUGUUGCACG | 12.8 | 24.2 |  | 
26 | CGUGCGUAUGUGAGGAUAUGCUGGUCCUUGGAUCGGCAGAAGGCACAUGAGGAUCACCCAUGUGGUGUCGUUCG | 219 | 31.6 |  | 
27 | CGUGCGUCGACAGGAUAUACAGAUUGGCUCCGGUACAUGAGGAUCACCCAUGUAGAAGGGUCACGCGCGGAUAGAACAUUCUAA | 9.09 | 40.3 |  | 
28 | CGUGGACAUGAGGAUCACCCAUGUGAGGAUAUCGGCUGGUACGUGUUGGCUGGCAUCUCGAGAAGGCACAUAGU | 43.8 | 80.4 |  | 
